We go through two molecules from paper PMC5218545 (Angewandte Chemie (International ed. in English), 2016).

Molecules are shown by their SMILES.

What all share (type): biochemical
Assay [1] has as its target T1, recombinant purified enzyme 15-LOX-1 (Homo sapiens, UniProt P16050).
T1 sequence (P16050 1-662): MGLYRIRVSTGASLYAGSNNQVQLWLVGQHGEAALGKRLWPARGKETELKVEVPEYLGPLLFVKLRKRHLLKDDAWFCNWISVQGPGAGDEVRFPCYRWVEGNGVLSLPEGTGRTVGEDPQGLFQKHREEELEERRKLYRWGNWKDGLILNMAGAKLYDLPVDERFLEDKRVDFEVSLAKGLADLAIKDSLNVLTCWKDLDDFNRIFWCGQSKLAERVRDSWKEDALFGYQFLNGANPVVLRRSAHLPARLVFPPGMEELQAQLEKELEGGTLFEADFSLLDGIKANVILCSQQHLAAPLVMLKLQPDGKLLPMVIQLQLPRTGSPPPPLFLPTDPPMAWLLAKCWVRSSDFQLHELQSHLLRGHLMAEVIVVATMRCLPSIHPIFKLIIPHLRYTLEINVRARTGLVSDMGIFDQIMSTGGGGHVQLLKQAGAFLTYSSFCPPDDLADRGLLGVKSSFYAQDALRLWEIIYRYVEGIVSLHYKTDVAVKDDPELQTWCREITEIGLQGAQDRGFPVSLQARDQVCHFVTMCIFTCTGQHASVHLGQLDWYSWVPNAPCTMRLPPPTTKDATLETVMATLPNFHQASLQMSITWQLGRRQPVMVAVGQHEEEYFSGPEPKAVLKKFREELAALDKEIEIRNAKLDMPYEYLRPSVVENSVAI
The assay can be described thus: ABPP two-step labeling of recombinant purified 15-LOX-1. To be noted: 10 min incubation with inhibitor, then 2 min with probe N144. The procedure, abridged: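 Recombinant purified human 15-LOX-1 preincubated 10 min with a reversible 15-LOX-1 inhibitor or a 5-LOX inhibitor as control. Then 2 min with an alkene-tagged bis-alkyne probe. Biotinyl phenyl boronic acid was attached to the terminal alkene by oxidative Heck reaction. Equal enzyme amounts were run on Western blot and detected by HRP-streptavidin luminescence, alongside Coomassie staining and no-probe controls.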

Assay [2] concerns the target T2, endogenous 15-LOX-1 in HeLa cell lysate (Homo sapiens, UniProt P16050).
T2 sequence (P16050 1-662): T1 sequence (P16050 1-662)
The assay is described as follows: Activity-based labeling in HeLa cell lysate. To be noted: inhibitor 90 μM; bands also characterized by the 15-LOX-1 antibody. The procedure, abridged: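 HeLa cell lysate: endogenous enzyme preincubated with inhibitors at 90 μM, then labeled with an alkene-tagged bis-alkyne probe. Biotinylation by oxidative Heck reaction with biotinyl phenyl boronic acid. Blots were first probed with 15-LOX antibody, then stripped and developed with HRP-conjugated streptavidin by on-blot luminescence. Included no-probe controls.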

Assay [3] concerns the target T3, 15-LOX-1 in tissue lysates from different mice organs (Mus musculus, UniProt P39654).
T3 sequence (P39654 1-663): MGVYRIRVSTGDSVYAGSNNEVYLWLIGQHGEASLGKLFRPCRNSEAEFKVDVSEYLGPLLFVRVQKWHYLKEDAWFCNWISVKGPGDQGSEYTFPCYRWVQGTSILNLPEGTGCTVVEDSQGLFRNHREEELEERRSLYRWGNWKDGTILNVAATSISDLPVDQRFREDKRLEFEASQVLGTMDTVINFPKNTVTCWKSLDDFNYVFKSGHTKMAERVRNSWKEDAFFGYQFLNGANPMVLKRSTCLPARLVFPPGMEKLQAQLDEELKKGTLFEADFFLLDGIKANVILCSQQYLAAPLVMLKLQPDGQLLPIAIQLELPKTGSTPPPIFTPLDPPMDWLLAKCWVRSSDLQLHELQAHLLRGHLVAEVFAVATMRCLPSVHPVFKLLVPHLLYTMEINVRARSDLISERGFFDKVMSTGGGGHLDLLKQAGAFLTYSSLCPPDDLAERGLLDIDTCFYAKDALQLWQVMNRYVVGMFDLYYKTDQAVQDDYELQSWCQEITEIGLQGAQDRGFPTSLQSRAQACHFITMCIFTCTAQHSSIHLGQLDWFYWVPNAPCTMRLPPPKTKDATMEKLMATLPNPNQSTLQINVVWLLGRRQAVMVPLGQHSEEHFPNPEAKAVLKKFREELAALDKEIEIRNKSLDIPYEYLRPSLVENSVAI
The assay can be described thus: Activity-based labeling in mouse tissue lysates. As to conditions: inhibitor 90 μM, three characteristic bands. The procedure, abridged: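 Mouse heart tissue lysate: endogenous enzyme preincubated with inhibitors at 90 μM, then labeled with an alkene-tagged bis-alkyne probe. The probe was biotinylated by oxidative Heck coupling with biotinyl phenyl boronic acid. Labeled proteins were detected on blot with HRP-conjugated streptavidin luminescence.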

Take `c1ccc2c(c1)SCc1c-2[nH]c2ccccc12` [PD-146176]: in assay [1], the “effect of inhibitor pre-incubation on N144 labeling of recombinant 15-LOX-1” value is “labeling was clearly inhibited”. The “effect of inhibitor on N144 labeling in HeLa cell lysates” value in assay [2] is “decrease of the labeling”. In assay [3], the “effect of inhibitor on N144 labeling in mouse heart lysate” value is reported as “reduced labeling”.

Take `CC(c1cc2ccccc2s1)N(O)C(N)=O` (stereo not shown) [Zileuton]: in assay [1], the “effect of inhibitor pre-incubation on N144 labeling of recombinant 15-LOX-1” value is “did not affect the labeling”.
